In PubChem BioAssay:
Calls of active or inactive are those of the source.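 Rule for the calls, unless noted: active = compounds giving at least 50% inhibition in the cell-based MKP-3 phosphatase rescue imaging test; inactive = the rest.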

How the values were obtained:
[1] = inhibitors of TNFa-induced NFkB p65 translocation, primary screen, imaging, HUVEC, MLSMR starter and 10KST1 sets (AID 438;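 active = inhibition above 20% together with a positive visual image hit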;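 note: compound added about 3h40 before a 20 min TNFalpha stimulation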;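 for inhibition: signal is the nuclear over cytoplasmic p65 intensity ratio per well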); settings: HUVEC TNFa-induced p65 nuclear translocation; cell count: measured here: nuclei count (cytotoxicity indicator), at 2.08 µM; inhibition: at 2 µM, stronger effect = higher value, 0% TNFa-plus-vehicle, 100% no-TNFa wells
[2] = inhibitors of E-selectin induction by TNFa, primary screen, imaging, HUVEC, immunofluorescence, MLSMR starter and 10KST1 sets (AID 487;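 active = visually confirmed hit in the image check and inhibition above 20%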;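 for inhibition: signal is fraction of cell area covered by stained E-selectin grains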;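 for nuclei count: 100% = median nuclei count of all wells on the same plate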); settings: HUVEC TNFalpha-induced E-selectin immunofluorescence imaging, at 2 µM; inhibition: stronger effect = higher value; nuclei count: measured here: cell number, toxicity
[3] = DUSP6 inhibitors restoring Erk phosphorylation by chemical complementation, primary imaging in DUSP6-transfected HeLa (AID 609); settings: HeLa MKP-3 transfected, phospho-Erk imaging KS statistic, at 10 µM, cells stimulated with TPA for 15 min;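 for inhibition: phospho-Erk level distribution per well compared with pooled transfected vehicle control wells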
[4] = target: Dual specificity protein phosphatase 6 (Homo sapiens) (UniProt Q16828); assay: as above; settings: HeLa MKP-3 transfected, phospho-Erk imaging KS statistic; at 10 µM; stronger effect = higher value; cells stimulated with TPA for 15 min
[5] = target: Voltage-gated potassium channel subunit beta-2 (Rattus norvegicus) (UniProt P62483); assay: KvBeta enzyme negative modulators, primary screen, biochemical, NADPH fluorescence (AID 622;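 active = fluorescence slope higher than the sample average by over 3 SD, cut at about -0.22 in these data, passing the limit was not always enough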;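 note: slope of raw intensity against log time taken from 70 to 1610 s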); settings: recombinant KvBeta, 4-cyanobenzaldehyde reduction, at 10 µM, stronger effect = higher value
[6] = target: Voltage-gated potassium channel subunit beta-2 (Rattus norvegicus) (UniProt P62483); assay: KvBeta positive modulators, primary screen, biochemical, NADPH fluorescence (AID 623;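 active = NADPH fluorescence slope more negative than the mean of all samples by about 3 SD, 99.7% confidence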;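 note: fluorescence intensity change per second fitted from 20 to 320 s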); settings: Recombinant KvBeta, NADPH fluorescence decrease slope, 10 min; at 10 µM; stronger effect = lower value
[7] = target: Alpha-2C adrenergic receptor (Homo sapiens) (UniProt P18825); assay: modulators of alpha2C/GIRK thallium flux, primary screen, cell-based, HEK293 alpha2C/GIRK1/2 (AID 624;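 active = fluorescence slope after compound addition differing from the mean of all screened samples at 99.7% confidence, in either direction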;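 note: slope of fluorescence ratio to pre-addition baseline per second over 15 to 24 s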); settings: thallium flux BTC fluorescence, at 10 µM, actives lie on both sides
[8] = inhibitors of larval lipid processing in zebrafish, primary screen, whole organism, PED6 fluorescence, gall bladder and intestine (AID 686;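 active = a full or partial loss of lipid-probe fluorescence in the fish gall bladder, intestine or both, judged by eye; inactive = no fluorescence loss, or compound toxic to the fish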;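 note: larvae 5 to 7 days old with five fish per well; signal comes from phospholipase A2 cleavage of quenched PED6 carried via bile; overnight exposure to compound and PED6 before scoring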); settings: Zebrafish larvae PED6 lipid processing, fluorescence scoring; screened at 20 µM (by protocol)
Procedure, shortened: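 Doses: 20 µM single dose. Test system: live zebrafish larvae aged 5-7 days, whole organism. Quantity: five larvae per well. Measured by: By-eye fluorescence microscopy. Reagent: ingested quenched lipid PED6 at 100 nM. Read-out: visual per-well fluorescence inhibition score. Times: overnight exposure of larvae to compound plus PED6.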

[9] = inhibitors of Chlamydomonas gravitaxis, primary screen, whole organism, Chlamydomonas reinhardtii, WT vs cilia-less mutant, absorbance, 96-well (AID 463189;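 active = inhibition at or above 50% relative to wild type and mutant plate controls; inactive = inhibition below 50%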;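 note: 0% = wild type cc124 cells in DMSO and 100% = ciliumless bld1 mutant cells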); settings: OD600 absorbance, 2 days, at 10 µM, stronger effect = higher value
[10] = measured here: cell density z-score
[11] = measured here: nuclear c-Myc green intensity z-score
[12] = measured here: nuclear pErk red intensity z-score, stronger effect = higher value

Sequence of Voltage-gated potassium channel subunit beta-2 (Rattus norvegicus) (P62483 whole entry, looked up): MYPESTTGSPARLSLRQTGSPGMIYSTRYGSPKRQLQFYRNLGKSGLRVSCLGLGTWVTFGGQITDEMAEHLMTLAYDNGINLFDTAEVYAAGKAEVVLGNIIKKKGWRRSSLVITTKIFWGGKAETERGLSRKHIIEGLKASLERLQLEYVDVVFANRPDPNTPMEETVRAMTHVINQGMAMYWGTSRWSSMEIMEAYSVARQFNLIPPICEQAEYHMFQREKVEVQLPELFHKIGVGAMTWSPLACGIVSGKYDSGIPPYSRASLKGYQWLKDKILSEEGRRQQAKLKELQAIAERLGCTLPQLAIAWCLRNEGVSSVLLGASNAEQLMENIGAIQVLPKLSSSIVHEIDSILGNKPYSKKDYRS
Sequence of Alpha-2C adrenergic receptor (Homo sapiens) (P18825 whole entry, looked up): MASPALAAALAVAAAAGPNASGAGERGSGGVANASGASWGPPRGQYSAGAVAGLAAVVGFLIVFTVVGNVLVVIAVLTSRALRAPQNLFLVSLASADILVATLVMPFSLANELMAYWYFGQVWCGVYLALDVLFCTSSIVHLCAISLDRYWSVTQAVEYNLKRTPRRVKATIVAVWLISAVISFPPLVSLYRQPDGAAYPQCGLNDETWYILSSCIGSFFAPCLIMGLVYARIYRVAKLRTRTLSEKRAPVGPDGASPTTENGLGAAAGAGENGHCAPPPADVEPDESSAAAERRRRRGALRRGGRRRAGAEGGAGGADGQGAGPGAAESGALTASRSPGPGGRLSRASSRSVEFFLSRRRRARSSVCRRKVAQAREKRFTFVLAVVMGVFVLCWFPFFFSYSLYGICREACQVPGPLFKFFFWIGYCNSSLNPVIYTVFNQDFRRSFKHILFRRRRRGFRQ
Sequence of Dual specificity protein phosphatase 6 (Homo sapiens) (Q16828 whole entry, looked up): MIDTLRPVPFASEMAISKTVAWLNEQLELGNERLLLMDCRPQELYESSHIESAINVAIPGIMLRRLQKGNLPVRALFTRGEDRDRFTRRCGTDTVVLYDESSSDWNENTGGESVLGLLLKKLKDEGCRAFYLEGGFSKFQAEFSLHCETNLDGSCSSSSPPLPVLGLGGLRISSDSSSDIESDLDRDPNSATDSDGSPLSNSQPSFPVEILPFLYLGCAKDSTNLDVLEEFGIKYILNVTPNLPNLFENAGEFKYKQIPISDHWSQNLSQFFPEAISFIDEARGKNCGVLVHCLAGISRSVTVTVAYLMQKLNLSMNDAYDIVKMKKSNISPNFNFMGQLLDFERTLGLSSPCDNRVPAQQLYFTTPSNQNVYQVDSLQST

Structure (SMILES) | cell count [1] | inhibition [1] | inhibition [2] | nuclei count [2] | z-score [3, 10] | z-score [3, 11] | z-score [3, 12] | inhibition [4] | fluorescence slope [5] | NADPH fluorescence slope [6] | slope [7] | outcome [8] | inhibition [9]
Nc1[nH]nc2nc(NCc3ccccc3)c3c(c12)CCN(Cc1ccccc1)C3 | 638 | -12.3% (inactive) | 20% (inactive) | 190% | 1.59 | -1.42 | -0.833 | 15.1% (inactive) | -0.502 (inactive) | -6.3e-05 (inactive) | 0.00406 (inactive) | inactive | 6.13% (inactive)
CC(=O)c1c(N)nc2n(c1=O)CCCCC2 | 354 | -4.7% (inactive) | -5.5% (inactive) | 162% | 0.366 | 0.179 | 0.934 | 9.42% (inactive) | -0.392 (inactive) | -0.000138 (inactive) | 0.0044 (inactive) | inactive | 24.2% (inactive)
Cc1cc(C)nc(N(C#N)CC(=O)N(c2ccccc2)C(C)C)n1 | 584 | -10.3% (inactive) | 50% (inactive) | 140% | -1.19 | -0.154 | 2.33 | -11% (inactive) | -0.345 (inactive) | -2.8e-05 (inactive) | 0.00548 (inactive) | inactive | 5.11% (inactive)
CN=C1c2c(-c3ccccc3)c3cc(OC)ccc3n2CCN1C | 531 | -21.3% (inactive) | -137% (inactive) | 145% | 0.562 | 0.295 | -0.655 | -2.47% (inactive) | -0.118 (active) | -9.2e-06 (inactive) | 0.00488 (inactive) | inactive | 2.56% (inactive)
COCc1cc(C)nc(N)c1C#N | 606 | 5.8% (inactive) | -20.1% (inactive) | 136% | 0.714 | -1.4 | 1.43 | 16.1% (inactive) | -0.219 (inactive) | 9.7e-06 (inactive) | 0.00554 (inactive) | inactive | -2% (inactive)
CCOC(=O)CSc1nc(C)c(C(C)=O)cc1C#N | 623 | -18.6% (inactive) | -0.7% (inactive) | 147% | -0.31 | -1.06 | -1.5 | -0.624% (inactive) | -0.403 (inactive) | -1.7e-05 (inactive) | 0.00581 (inactive) | inactive | 43.9% (inactive)
COCc1[nH]nc2c1C(c1cccc(OC)c1)C(C#N)=C(N)O2 (stereo unspecified) | 637 | -2.3% (inactive) | -17.7% (inactive) | 174% | 0.403 | -0.811 | -1.74 | -2.29% (inactive) | -0.403 (inactive) | -3.7e-05 (inactive) | 0.00513 (inactive) | inactive | 2.83% (inactive)
CCn1cc(C(=O)NCCc2ccccc2)c(=O)c2cc(F)c(N3CCN(C)CC3)cc21 | 483 | -8.4% (inactive) | -187% (inactive) | 186% | -0.562 | 1.62 | 1.38 | -8.95% (inactive) | -0.321 (inactive) | -1.5e-05 (inactive) | 0.00526 (inactive) | inactive | 23.3% (inactive)
O=c1c(C=NCCCn2ccnc2)c(-c2ccccc2)[nH]n1-c1nc2ccccc2s1 | 579 | -6.5% (inactive) | -108% (inactive) | 132% | 1.34 | -0.223 | 0.991 | 25.8% (inactive) | -0.47 (inactive) | -1.6e-05 (inactive) | 0.00444 (inactive) | inactive | 1.09% (inactive)
CCCCN(CCCC)c1nc2ccccc2nc1C(C#N)C(=O)NCCCOC (stereo unspecified) | 382 | -6.8% (inactive) | -187% (inactive) | 156% | -0.742 | 0.7 | 0.633 | -5.89% (inactive) | -0.0828 (active) | 9.1e-06 (inactive) | 0 (active) | inactive | 5.14% (inactive)
CCOC(=O)c1nc(N)c(C(=O)OCC)[nH]1 | 405 | 11.5% (inactive) | -32.3% (inactive) | 94.7% | -0.517 | 1.59 | -0.341 | 18.2% (inactive) | -0.47 (inactive) | -7.9e-05 (inactive) | 0.00468 (inactive) | inactive | -16% (inactive)
Cn1c2c(c(=O)n(C)c1=O)C(NC(=O)c1cccs1)(C(F)(F)F)C(=O)N2 (stereo unspecified) | 497 | 3.5% (inactive) | -80.8% (inactive) | 147% | 1.78 | -0.706 | -0.81 | 8.76% (inactive) | -0.537 (inactive) | -9.1e-06 (inactive) | 0.00621 (inactive) | inactive | 24.7% (inactive)
CCN(CC)CCCn1c(C)cc2c(c1=O)C(c1ccc(OC)c(OC)c1OC)C(C#N)=C(N)O2 (stereo unspecified) | 439 | 13.1% (inactive) | -23% (inactive) | 134% | -1.55 | -0.016 | 0.949 | 2.46% (inactive) | -0.389 (inactive) | -3.6e-05 (inactive) | 0.0068 (inactive) | inactive | -3.45% (inactive)
OC1CN=C2Sc3ccccc3N2C1 (stereo unspecified) | 530 | 13.2% (inactive) | -227% (inactive) | 188% | -0.279 | 0.975 | 0.81 | -7.28% (inactive) | -0.378 (inactive) | -1.8e-05 (inactive) | 0.00473 (inactive) | inactive | -4.68% (inactive)
Nc1nc(NC(=O)Cc2ccccc2)nn1-c1ccccc1 | 330 | -5.8% (inactive) | 16% (inactive) | 153% | -1.12 | 1.13 | 0.973 | 9.42% (inactive) | -0.381 (inactive) | -0.000121 (inactive) | 0.00768 (inactive) | inactive | 14.3% (inactive)
Nc1nnc(CC2=CCCCC2)s1 | 579 | -13.4% (inactive) | 28.3% (inactive) | 152% | -0.93 | 0.818 | -0.135 | -9.66% (inactive) | -0.396 (inactive) | -3.4e-05 (inactive) | 0.00749 (inactive) | inactive | 8.68% (inactive)
CCc1nnc(NC(=O)c2c(O)c3c([nH]c2=O)CCCC3)s1 | 332 | -15.4% (inactive) | -91.6% (inactive) | 154% | 0.462 | -0.342 | -0.281 | -7.01% (inactive) | -0.391 (inactive) | -0.000158 (inactive) | 0.00514 (inactive) | inactive | 8.98% (inactive)
COc1ccccc1N(O)C1CC(=O)N(c2ccc(F)cc2)C1=O (stereo unspecified) | 304 | -7.6% (inactive) | -18.5% (inactive) | 92% | -1.81 | 1.54 | 0.452 | 13.4% (inactive) | -0.46 (inactive) | -0.000168 (inactive) | 0.00806 (inactive) | inactive | -1.02% (inactive)
Cc1ccc(C2C(C(=O)c3cc4ccccc4o3)=C(O)C(=O)N2CCN(C)C)o1 (stereo unspecified) | 352 | -3% (inactive) | 23.2% (inactive) | 101% | -1.49 | 2.05 | -0.073 | -6.48% (inactive) | -0.443 (inactive) | -2.4e-05 (inactive) | 0.00982 (inactive) | inactive | -11.1% (inactive)
CC1(C)CC(=O)C2=C(C1)N(Cc1ccco1)C(=O)C2(NC(=O)c1cccnc1)C(F)(F)F (stereo unspecified) | 499 | -8.6% (inactive) | -131% (inactive) | 136% | -1.48 | -1.13 | 0.615 | 3.5% (inactive) | -0.492 (inactive) | -6.7e-05 (inactive) | 0.00643 (inactive) | inactive | 0.823% (inactive)
Cc1cccc(C)c1OCC(O)CNS(=O)(=O)c1ccccc1C(=O)N1CCOCC1 (stereo unspecified) | 458 | 1.5% (inactive) | -196% (inactive) | 172% | -0.426 | 0.519 | 1.28 | 2.71% (inactive) | -0.387 (inactive) | -1.1e-05 (inactive) | 0.00603 (inactive) | inactive | -5.56% (inactive)
COC(=O)c1[nH]c2cc(OC)ccc2c1NC(=O)CCN1CCCC(C)(C)C1 | 350 | -5.3% (inactive) | -2.2% (inactive) | 153% | -0.606 | -0.827 | 0.954 | 7.42% (inactive) | -0.44 (inactive) | -0.00014 (inactive) | 0.00716 (inactive) | inactive | -7.62% (inactive)
CCn1cc(C(=O)NCCCN(C)C)c(=O)c2cc(F)c(N3CCN(C)CC3)cc21 | 360 | -2.8% (inactive) | -88% (inactive) | 130% | -0.583 | 1.7 | -0.542 | -7.28% (inactive) | -0.286 (inactive) | -5e-06 (inactive) | 0.00472 (inactive) | inactive | 22% (inactive)
COC(=O)c1ccc(=O)n(Cc2ccc3c(c2)OCO3)c1 | 394 | -2.1% (inactive) | -128% (inactive) | 137% | 2.55 | 0.425 | -1.58 | 2.46% (inactive) | -0.427 (inactive) | -4.6e-05 (inactive) | 0.00627 (inactive) | inactive | -6.36% (inactive)
Cn1c(OCc2ccc3c(c2)OCO3)nc2c1c(=O)n(Cc1cccc(Cl)c1)c(=O)n2C | 646 | 5.7% (inactive) | -35.9% (inactive) | 149% | -0.768 | 0.366 | 0.018 | 9.61% (inactive) | -0.484 (inactive) | -0.000102 (inactive) | 0.00957 (inactive) | inactive | 4.63% (inactive)
CCCCNC(=O)N1CCOCCOCCN(C(=O)NCCCC)CCOCCOCC1 | 546 | -15.4% (inactive) | -120% (inactive) | 144% | 1.2 | -1.56 | 0.0473 | 3.97% (inactive) | -0.526 (inactive) | -2.2e-05 (inactive) | 0.00599 (inactive) | inactive | 17.8% (inactive)
O=C(c1ccco1)N1CCN(CCOCCOc2cccc3ccccc23)CC1 | 473 | -5.4% (inactive) | -81.6% (inactive) | 121% | -1.67 | -0.183 | 1.98 | -2.07% (inactive) | -0.504 (inactive) | -0.000107 (inactive) | 0.00477 (inactive) | inactive | 16.4% (inactive)
